According to ChEMBL document CHEMBL1142216, “Clinical prediction tool to identify patients with Pseudomonas aeruginosa respiratory tract infections at greatest risk for multidrug resistance” (2007):

Tests used:
Format in all cases: functional
[1] = test system: Pseudomonas aeruginosa; experiment: Antibiotic susceptibility by resistance against Pseudomonas aeruginosa from samples collected from patients
Outline: (§1)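 Clinical P. aeruginosa respiratory isolates from hospitalized patients. Susceptibility testing was done by the hospital microbiology laboratory using Kirby-Bauer disk diffusion and interpreted by Clinical and Laboratory Standards Institute guidelines. Laboratory-reported susceptibilities and MICs were abstracted retrospectively. Isolates were grouped overall and by resistance to at least four drug classes (MDR versus non-MDR).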

[2] = test system: Pseudomonas aeruginosa; experiment: Antibiotic susceptibility by resistance against MDR Pseudomonas aeruginosa from samples collected from patients; outline: as §1
[3] = test system: Pseudomonas aeruginosa; experiment: Antibiotic susceptibility by resistance against non-MDR Pseudomonas aeruginosa from samples collected from patients; outline: as §1

| Compound | Activity [1] [%] | Activity [2] [%] | Activity [3] [%] |
| --- | --- | --- | --- |
| NCC[C@H](O)C(=O)N[C@@H]1C[C@H](N)[C@@H](O[C@H]2O[C@H](CN)[C@@H](O)[C@H](O)[C@H]2O)[C@H](O)[C@H]1O[C@H]1O[C@H](CO)[C@@H](O)[C@H](N)[C@H]1O [AMIKACIN] | 90.9 | 82 | 95.6 |
| C[C@H]1[C@H](NC(=O)/C(=N\OC(C)(C)C(=O)O)c2csc(N)n2)C(=O)N1S(=O)(=O)O [AZTREONAM] | 58.1 | 18.9 | 79 |
| CO/N=C(\C(=O)N[C@@H]1C(=O)N2C(C(=O)[O-])=C(C[N+]3(C)CCCC3)CS[C@H]12)c1csc(N)n1 [CEFEPIME] | 81.8 | 52.5 | 97.4 |
| O=C(O)c1cn(C2CC2)c2cc(N3CCNCC3)c(F)cc2c1=O [CIPROFLOXACIN] | 42.5 | 3.3 | 63.3 |
| C[C@@H](O)[C@H]1C(=O)N2C(C(=O)O)=C(S[C@@H]3CN[C@H](C(=O)N(C)C)C3)[C@H](C)[C@H]12 [MEROPENEM] | 56.1 | 17.2 | 76.9 |
| NC[C@H]1O[C@H](O[C@H]2[C@H](O)[C@@H](O[C@H]3O[C@H](CO)[C@@H](O)[C@H](N)[C@H]3O)[C@H](N)C[C@@H]2N)[C@H](N)C[C@@H]1O [TOBRAMYCIN] | 67.5 | 36.9 | 83.8 |
